Laboratory results from PubChem BioAssay AID2295 (NMMLSC, 2010).
Calls of active or inactive are those of the source.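 How the source made its calls: active means EC50 of 30 microM or lower, as activator or inhibitor; inactive means the rest.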

Biological target: Regulator of G-protein signaling 4 (Homo sapiens) (UniProt P49798)
Experiment: RGS4-Galphao binding modulators, SAR follow-up, biochemical, multiplexed bead flow cytometry, SAR compounds (AID 2295)
Conditions: bead-based flow cytometry, RGS4-AF488 Galphao binding
How it was run: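 Material: streptavidin bead-bound biotinylated RGS4, multiplexed bead sets; Detection: flow cytometry, median green (AlexaFluor488) fluorescence per bead set; Read-out basis: % response, EC50 and Ki (Kd 40 nM); Incubation: 30-90 min incubation at room temperature; Compound: 9 points, threefold dilution steps; Probe or stimulus: AlexaFluor488-labeled Galphao-GDP-AlF4 probe, 7 nM final.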

Chain of Regulator of G-protein signaling 4 (Homo sapiens) (P49798 whole entry, looked up): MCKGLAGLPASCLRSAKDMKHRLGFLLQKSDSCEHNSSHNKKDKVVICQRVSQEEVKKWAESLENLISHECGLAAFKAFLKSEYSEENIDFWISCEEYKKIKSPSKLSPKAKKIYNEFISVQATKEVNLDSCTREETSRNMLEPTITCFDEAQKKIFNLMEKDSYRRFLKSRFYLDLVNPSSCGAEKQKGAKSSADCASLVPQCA

| EC50 | SMILES |
| --- | --- |
| > 30 µM (inactive) | Cc1[nH]n(-c2ccccc2)c(=S)c1C=NCCCN=Cc1c(C)[nH]n(-c2ccccc2)c1=S |
| > 30 µM (inactive) | CC(=O)OCCCNc1cc(Sc2nc3ccccc3s2)c2nonc2c1[N+](=O)[O-] |
| > 30 µM (inactive) | Cc1cccc(N2CCN(C(=O)Cn3sc4nc(C)cc(C)c4c3=O)CC2C)c1 (stereo not drawn) |
| > 30 µM (inactive) | CC(NC(=O)c1sc2cc([N+](=O)[O-])ccc2c1Cl)C(C)(C)C (stereo not drawn) |
| 1.2 µM | NS(=O)(=O)c1ccc(N/N=C/c2ccc(O)c(O)c2O)c([N+](=O)[O-])c1 |

Same assay, conditions: bead-based flow cytometry, RGS4-AF488 Galphao binding; measured here: Ki calculated from EC50

| Ki | SMILES |
| --- | --- |
| 0.49 µM | COc1ccc(C2=CC(=O)C=CC2=O)cc1 |
| 0.26 µM | Cc1cc(Cl)ccc1N=c1ssnc1Cl |
| 0.14 µM | O=C(COc1ccccc1C(=O)N/N=C/c1ccc(O)c(O)c1)N/N=C/c1ccc(O)c(O)c1 |
| 9.37 µM | Cc1[nH]n(-c2ccccc2)c(=S)c1C=Nc1cccc([N+](=O)[O-])c1 |
| 0.94 µM | O=C(Cc1csc(N2CCOCC2)n1)N/N=C/c1ccc(O)c(O)c1O |
| 8.2 µM | CCN(CC)S(=O)(=O)c1cccc(-c2n[nH]c(=S)n2/N=C/c2ccc(C(=O)OC)cc2)c1 |
| 1.46 µM | CN=c1scc(C)n1/N=C/c1ccc(O)c(O)c1O |
| 5.62 µM | CCC(=O)NC(c1ccc(C)cc1)c1cc([N+](=O)[O-])c2cccnc2c1O (stereo not drawn) |
| 0.27 µM | O=c1c2ccccc2sn1-c1ccc(S(=O)(=O)N2CCCC2)cc1 |
| 8.57 µM | O=C(NCCCN1CCOCC1)c1sc2cc([N+](=O)[O-])ccc2c1Cl |
| 5.83 µM | Cc1cccc(N2CCN(C(=O)COc3nsc4nc(C)cc(C)c34)CC2C)c1 (stereo not drawn) |
| 0.29 µM | CN1CCN(C2=C(Cl)C(=O)C(c3cnc(N4CCCCC4)s3)=C(Cl)C2=O)CC1 |
| 1.02 µM | NS(=O)(=O)c1ccc(N/N=C/c2ccc(O)c(O)c2O)c([N+](=O)[O-])c1 |
| 0.11 µM | O=c1c2ccccc2sn1-c1ccccc1 |
| 0.23 µM | O=C1C(Cl)=C(N2CCCCC2)C(=O)C(Cl)=C1c1cnc(N2CCCCC2)s1 |
| 3 µM | CCN=c1scc(C)n1/N=C/c1ccc(O)c(O)c1O |
| 6.68 µM | CCOC(=O)c1sc(NC(=O)CSc2nnc(Cc3ccccc3)o2)c(C#N)c1C |
| 0.54 µM | CCN(CC)S(=O)(=O)c1cccc(C(=O)N/N=C/c2ccc(O)c(O)c2O)c1 |
